Source: ChEMBL document CHEMBL2157993, “Urea-based inhibitors of Trypanosoma brucei methionyl-tRNA synthetase: selectivity and in vivo characterization” (J Med Chem, 2012)
Activity calls are given as the source filed them. No cut-off for these calls is given here.

Assays:
Trypanosoma brucei [1] = assay: Binding affinity to Trypanosoma brucei MetRS at 100 uM by thermal shift assay
Outline: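 Thermal shift (ΔTm) read-out with T. brucei MetRS at 0.4 mg/ml and 5% DMSO; otherwise per an earlier protocol. The test agent was at the single concentration in the curator's line. Repeated three times independently.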

[2] = Inhibition of Trypanosoma brucei MetRS aminoacylation activity assessed as reduction in [3H]methionine incorporation into Escherichia coli tRNA pre-incubated for 15 mins before tRNA addition and measured after 120 mins by scintillation counting
Outline: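 Recombinant enzyme at 10 nM, preincubated 15 min with 12-point two-fold inhibitor dilutions in 25 mM HEPES pH 7.9, 10 mM MgCl2, 50 mM KCl, spermine, BSA, DTT, 1% DMSO and pyrophosphatase. Reaction started with 400 μg/mL E. coli tRNA, 0.1 mM ATP and 250 nM [3H]methionine, run 120 min at room temperature. TCA-precipitated and filtered for scintillation counting. Quadruplicate, with IC50 by sigmoidal fit.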

[3] = Selectivity ratio of IC50 for human MetRS to IC50 for Trypanosoma brucei MetRS
Outline: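 Ratio of the human mitochondrial MetRS IC50 to the T. brucei MetRS IC50, each from a [3H]methionine aminoacylation assay.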

[4] = tested on: Trypanosoma brucei brucei; assay: Growth inhibition of Trypanosoma brucei brucei 427 blood stream forms after 48 hrs by alamar blue assay; type: functional, organism-based; conditions: Trypanosoma brucei, 427, 48 h
Outline: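 Strain 427 bloodstream forms cultured in HMI-9 with 10% FBS at 37°C, 5% CO2. Triplicate wells seeded at 5×10^4 trypomastigotes with serial compound dilutions from 20 mM DMSO stocks. AlamarBlue read-out at 48 h, with pentamidine as the positive control.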

[5] = Cytotoxicity against human CRL8155 cells incubated for 48 hrs by alamar blue assay; type: cell-based; conditions: CRL8155, 48 h
Outline: (§1)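 […] cells in RPMI or HepG2 cells in DMEM/F-12, each with 10% serum, seeded at 5×10^3 per well. Exposed to serial compound dilutions for 48 h.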

[6] = Permeability across MDCK2-MDR1 cells expressing MDR1 at 3 uM in absence of 2 uM P-gp inhibitor Elacridal by mass spectroscopy; type: ADME, cell-based, Canis lupus familiaris; conditions: dog, mdck-ii
Outline: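 MDR1-MDCKII cells seeded on Transwell inserts and assayed 3 days later at 37°C in HBSS with glucose and HEPES. Monolayers preincubated about 30 min with or without 2 μM elacridar, then given compound at 3 μM final (apical). After 60 min shaking, both chambers were sampled for MS. Integrity checked by Lucifer Yellow and TEER. Triplicate. Papp(A-B) and AQ calculated.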

[7] = (§2) Cmax in mouse at 50 mg/kg, po administered as single dose measured over 6 hrs by MS/MS method; type: ADME, organism-based; set-up: dose 50 mg/kg, route oral; conditions: in vivo
Outline: (§3)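 Mice, three per group, given one oral dose of 50 mg/kg in 5% DMSO, 3% EtOH, 7% Tween 80 in saline. Tail-snip blood taken at 0.5, 1, 2, 3, 4 and 6 h. Plasma extracted with acetonitrile and quantified by LC-MS/MS.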

[8] = Tmax in mouse at 50 mg/kg, po administered as single dose measured over 6 hrs by MS/MS method; type: ADME, organism-based; set-up: dose 50 mg/kg, route oral; conditions: in vivo; outline: as §3
[9] = (§4) Half life in mouse at 50 mg/kg, po administered as single dose measured over 6 hrs by MS/MS method; type: ADME, organism-based; set-up: dose 50 mg/kg, route oral; conditions: in vivo; outline: as §3
[10] = (§5) AUC in mouse at 50 mg/kg, po administered as single dose measured over 6 hrs by MS/MS method; type: ADME, organism-based, Plasma; set-up: time < 6 hr, dose 50 mg/kg, route oral; conditions: plasma; outline: as §3
[11] = molecular target: ATP-dependent translocase ABCB1 (Homo sapiens, UniProt P08183); assay: Binding affinity to MDR1 expressed in MDCK2 cells assessed as absorptive quotient at 3 uM in absence of 2 uM by mass spectroscopy; type: ADME, cell-based; conditions: dog, mdck-ii
Sequence of ATP-dependent translocase ABCB1 (P08183 whole entry): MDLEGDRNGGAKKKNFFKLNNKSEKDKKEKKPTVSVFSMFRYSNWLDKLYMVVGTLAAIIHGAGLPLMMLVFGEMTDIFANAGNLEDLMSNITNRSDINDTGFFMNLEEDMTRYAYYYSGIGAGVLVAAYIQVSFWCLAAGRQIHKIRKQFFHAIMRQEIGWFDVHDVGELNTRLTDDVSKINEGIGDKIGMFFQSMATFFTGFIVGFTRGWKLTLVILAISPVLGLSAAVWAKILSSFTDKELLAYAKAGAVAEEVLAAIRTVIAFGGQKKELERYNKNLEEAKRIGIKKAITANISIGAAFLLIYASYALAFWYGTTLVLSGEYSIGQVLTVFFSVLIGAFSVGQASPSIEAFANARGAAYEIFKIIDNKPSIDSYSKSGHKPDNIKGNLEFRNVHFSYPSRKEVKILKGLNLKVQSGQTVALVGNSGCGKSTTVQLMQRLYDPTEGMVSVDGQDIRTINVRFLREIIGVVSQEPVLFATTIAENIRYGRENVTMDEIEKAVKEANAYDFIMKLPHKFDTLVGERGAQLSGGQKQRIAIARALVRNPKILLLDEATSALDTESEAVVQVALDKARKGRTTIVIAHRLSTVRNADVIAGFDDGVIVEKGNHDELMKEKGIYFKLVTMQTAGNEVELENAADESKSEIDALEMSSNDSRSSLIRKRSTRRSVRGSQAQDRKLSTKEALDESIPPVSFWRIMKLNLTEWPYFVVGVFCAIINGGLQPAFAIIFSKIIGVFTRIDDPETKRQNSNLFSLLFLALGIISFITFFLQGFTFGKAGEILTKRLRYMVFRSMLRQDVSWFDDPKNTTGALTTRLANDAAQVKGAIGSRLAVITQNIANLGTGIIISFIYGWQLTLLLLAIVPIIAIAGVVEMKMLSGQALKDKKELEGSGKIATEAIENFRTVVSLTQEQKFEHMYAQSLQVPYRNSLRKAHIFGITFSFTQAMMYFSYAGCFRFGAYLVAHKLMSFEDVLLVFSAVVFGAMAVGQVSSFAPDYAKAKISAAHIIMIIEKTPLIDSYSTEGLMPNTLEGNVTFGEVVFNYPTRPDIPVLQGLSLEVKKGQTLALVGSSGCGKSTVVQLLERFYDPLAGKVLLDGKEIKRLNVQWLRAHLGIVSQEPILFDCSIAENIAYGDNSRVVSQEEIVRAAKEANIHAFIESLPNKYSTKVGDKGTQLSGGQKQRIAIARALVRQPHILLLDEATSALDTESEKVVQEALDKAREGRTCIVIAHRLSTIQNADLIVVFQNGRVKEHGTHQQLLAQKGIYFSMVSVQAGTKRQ
Outline: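 Monolayers preincubated about 30 min with or without 2 μM elacridar, then given compound at 3 μM final (apical). After 60 min shaking, both chambers were sampled for MS. Integrity checked by Lucifer Yellow and TEER. Triplicate. Papp(A-B) and AQ calculated.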

[12] = Selectivity index, ratio of EC50 for human CRL8155 cells to EC50 for Trypanosoma brucei brucei 427; type: toxicity; conditions: read-out: Ratio EC50
[13] = Selectivity index, ratio of EC50 for human HepG2 cells to EC50 for Trypanosoma brucei brucei 427; type: toxicity, cell-based; conditions: read-out: Ratio EC50
HepG2 = assay: Cytotoxicity against human HepG2 cells incubated for 48 hrs by alamar blue assay; type: cell-based; conditions: HepG2, 48 h; outline: as §1
Mus musculus [14] = assay: as §2; type: ADME, organism-based; set-up: dose 50 mg/kg, route oral; conditions: in vivo, 6 h; outline: as §3
Mus musculus [15] = assay: as §4; type: ADME, organism-based; set-up: dose 50 mg/kg, route oral; conditions: in vivo, 6 h; outline: as §3
Mus musculus [16] = assay: as §5; type: ADME, organism-based, Plasma; set-up: time < 6 hr, dose 50 mg/kg, route oral; conditions: in vivo, 6 h; outline: as §3
[17] = tested on: Trypanosoma brucei rhodesiense; assay: Antiparasitic activity against Trypanosoma brucei rhodesiense STIB900 infected in Swiss Webster mouse assessed as reduction in parasitemia at 50 mg/kg, po dosed 24 hrs post infection every 12 hrs for 4 days measured 48 hrs post infection by microscopy; type: functional; set-up: scale not given: the % may be the effect or the level left
Outline: (§6)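 Female Swiss Webster (CFW) mice, 6-8 weeks old, five per group. Each infected IP at time 0 with 1×10^4 bloodstream-form STIB900 in 0.2 ml. Compound in 5% DMSO, 3% EtOH, 7% Tween 80 in saline, given by oral gavage (0.2 mL). Vehicle-only group dosed alongside. Parasitemia read daily by wet-mount microscopy of tail blood. Unpaired t-tests per day.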

[18] = tested on: Trypanosoma brucei rhodesiense; assay: Antiparasitic activity against Trypanosoma brucei rhodesiense STIB900 blood stream forms incubated for 48 hrs by alamar blue assay; type: functional, organism-based; conditions: STIB900, 48 h
Mus musculus [19] = assay: Toxicity in Trypanosoma brucei rhodesiense STIB900 infected Swiss Webster mouse at 50 mg/kg, po dosed 24 hrs post infection every 12 hrs for 4 days; type: organism-based; set-up: dose 50 mg/kg, route oral; conditions: in vivo
Mus musculus [20] = assay: Time duration for plasma concentration staying above IC50 in Trypanosoma brucei rhodesiense STIB900 infected Swiss Webster mouse at 50 mg/kg, po dosed 24 hrs post infection every 12 hrs for 4 days
Trypanosoma brucei [21] = assay: Inhibition of protein synthesis in Trypanosoma brucei assessed as reduction in [3H]L-histidine incorporation into proteins incubated for 4 hrs by scintillation counting; type: functional, organism-based
[22] = tested on: Trypanosoma brucei rhodesiense; assay: Antiparasitic activity against Trypanosoma brucei rhodesiense STIB900 infected in Swiss Webster mouse assessed as reduction in parasitemia at 50 mg/kg, po dosed 24 hrs post infection every 12 hrs for 4 days measured 72 hrs post infection by microscopy; type: functional; set-up: scale not given: the % may be the effect or the level left; outline: as §6
[23] = tested on: Trypanosoma brucei rhodesiense; assay: Antiparasitic activity against Trypanosoma brucei rhodesiense STIB900 infected in Swiss Webster mouse assessed as reduction in parasitemia at 50 mg/kg, po dosed 24 hrs post infection every 12 hrs for 4 days measured 96 hrs post infection by microscopy; type: functional; set-up: scale not given: the % may be the effect or the level left; outline: as §6
[24] = tested on: Trypanosoma brucei rhodesiense; assay: Antiparasitic activity against Trypanosoma brucei rhodesiense STIB900 infected in Swiss Webster mouse assessed as reduction in parasitemia at 50 mg/kg, po dosed 24 hrs post infection every 12 hrs for 4 days measured 120 hrs post infection by microscopy; type: functional, organism-based; set-up: dose 50 mg/kg
[25] = Drug level in Swiss Webster mouse brain at 5 mg/kg, ip after 60 mins by MS/MS method; type: ADME, organism-based; set-up: dose 5 mg/kg, route intraperitoneal; conditions: read-out: Drug uptake
Outline: (§7)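 Female Swiss Webster mice, 6-8 weeks old, three per compound, given 5 mg/kg IP in 5% DMSO/3% EtOH/7% Tween 80 saline. Killed at 1 h. Plasma and homogenised brain extracted with acetonitrile containing an extraction standard, with spiked blank brains used for standardisation. Quantified by LC-MS/MS.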

[26] = Plasma concentration in Swiss Webster mouse at 5 mg/kg, ip after 60 mins by MS/MS method; type: ADME, organism-based; set-up: dose 5 mg/kg, route intraperitoneal; outline: as §7

O=C(NCCCNCc1cc(Cl)cc(Cl)c1)Nc1ccc(Cl)cc1
ΔTm (Trypanosoma brucei [1]): 5.7 °C

O=C(NCCCNCc1cc(Cl)cc(Cl)c1)Nc1ccncc1
ΔTm (Trypanosoma brucei [1]): 3.1 °C

O=C(NCCCNCc1cc(Cl)cc(Cl)c1Cl)Nc1ccccc1
ΔTm (Trypanosoma brucei [1]): 6.4 °C

COc1cc(Cl)cc(CNCCCNC(=O)Nc2ccsc2)c1
ΔTm (Trypanosoma brucei [1]): 7.9 °C
IC50 [2]: 19 nM
Ratio IC50 [3]: 347
EC50 [4]: 150 nM
EC50 [5]: 22000 nM
Papp [6]: 9.7 ×10⁻⁶ cm/s
Cmax [7]: 1290 nM
Tmax [8]: 30 min
half-life [9]: 82 min
AUC at 6 h [10]: 2.68 µM·h
AQ [11]: 0.53
selectivity ratio [12]: 147
selectivity ratio [13]: 147

N=C(NCCCNCc1cc(Cl)cc(Cl)c1)Nc1ccccc1
ΔTm (Trypanosoma brucei [1]): 4.5 °C

O=C(NCCCNCc1cc(Cl)cc(Cl)c1)Nc1ccccn1
ΔTm (Trypanosoma brucei [1]): 4.5 °C

O=C(NCCCNCc1cc(Cl)cc(Cl)c1)Nc1ccccc1F
ΔTm (Trypanosoma brucei [1]): 7.3 °C

COc1ccccc1CNCCCNC(=O)Nc1ccccc1
ΔTm (Trypanosoma brucei [1]): 1.1 °C

COc1cc(Cl)cc(CNCCCNC(=O)Nc2ccccc2)c1
ΔTm (Trypanosoma brucei [1]): 7.7 °C
IC50 [2]: 45 nM
Ratio IC50 [3]: 186
EC50 [4]: 330 nM
EC50 [5]: 20000 nM
Papp [6]: 7.3 ×10⁻⁶ cm/s
AQ [11]: 0.49

Nc1ccccc1NC(=O)NCCCNCc1cc(Cl)cc(Cl)c1
ΔTm (Trypanosoma brucei [1]): 4.7 °C

O=C(NCCCNCc1cc(Cl)cc(Cl)c1)Nc1cccc(O)c1
ΔTm (Trypanosoma brucei [1]): 7.7 °C
IC50 [2]: 29 nM
Ratio IC50 [3]: 187
EC50 [4]: 170 nM
EC50 [5]: 12000 nM
Papp [6]: 2.9 ×10⁻⁶ cm/s
AQ [11]: 0.62

O=C(NCCCNCc1cc(Cl)cc(Cl)c1)Nc1cccs1
ΔTm (Trypanosoma brucei [1]): 7.6 °C
IC50 [2]: 64 nM
Ratio IC50 [3]: 48
EC50 [4]: 350 nM
EC50 (HepG2): 14500 nM

O=C(NCCCNCc1cc(Cl)cc(Cl)c1)Nc1ccsc1
ΔTm (Trypanosoma brucei [1]): 8.3 °C
IC50 [2]: 28 nM
Ratio IC50 [3]: 155
EC50 [4]: 220 nM
EC50 (HepG2): 13000 nM
Papp [6]: 17.2 ×10⁻⁶ cm/s
Cmax (Mus musculus [14]): 3700 nM
Tmax [8]: 30 min
t1/2 (Mus musculus [15]): 63 min
AUC (Mus musculus [16]): 464 µM·min
Activity [17]: 94%
EC50 [18]: 420 nM
Activity (Mus musculus [19]): Non-toxic
AQ [11]: 0.42
Time (Mus musculus [20]): <6 h
inhibition (Trypanosoma brucei [21]): Dose-dependent effect
selectivity ratio [12]: 55
selectivity ratio [13]: 59
Activity [22]: 80%
Activity [23]: 63%
Activity [24]: inactive

O=C(NCCCNCc1ccccc1)Nc1ccccc1
ΔTm (Trypanosoma brucei [1]): 1.3 °C

CCOc1ccccc1CNCCCNC(=O)Nc1ccccc1
ΔTm (Trypanosoma brucei [1]): 1.1 °C

O=C(NCCCNCc1cc(Cl)cc(Cl)c1)Nc1ccccc1
ΔTm (Trypanosoma brucei [1]): 7.8 °C
IC50 [2]: 57 nM
EC50 [4]: 415 nM
EC50 (HepG2): 20000 nM
Papp [6]: 35.6 ×10⁻⁶ cm/s
concentration at 1 h [25]: 1800 nM
Cmax [7]: 1350 nM
Tmax [8]: 30 min
half-life [9]: 65 min
AUC at 6 h [10]: 2.53 µM·h
concentration at 1 h [26]: 120 nM
AQ [11]: 0.21

O=C(NCCCNCc1cc(Cl)cc(Cl)c1)Nc1ccc(F)cc1
ΔTm (Trypanosoma brucei [1]): 6.3 °C
